According to ChEMBL document CHEMBL4765431, “Novel phthalide derivatives: Synthesis and anti-inflammatory activity in vitro and in vivo” (Eur J Med Chem, 2020):
The source made the active and inactive calls. The rule behind the calls is not given here.

Tests used:
RAW264.7 [1] = assay: Cytotoxicity against mouse RAW264.7 cells assessed as reduction in cell viability at 20 uM incubated for 24 hrs by MTT assay; format: cell-based; conditions: raw264.7, 24 h
Summary of the method: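 RAW264.7 cells (1 × 10^4/well, used 24 h after seeding) exposed to 20 µM for 24 h. MTT (5 mg/mL stock) added for 4 h, supernatant removed, crystals dissolved in DMSO with 10–15 min shaking, absorbance at 492 nm.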

RAW264.7 [2] = assay: Antiinflammatory activity in mouse RAW264.7 cells assessed as inhibition of LPS-induced nitric oxide production at 10 uM preincubated for 1 hr followed by LPS stimulation and measured after 24 hrs by Griess reagent-based assay relative to control; format: functional; conditions: time 25 hrs
Summary of the method: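 RAW264.7 cells (7 × 10^4/well, used 24 h after seeding) in DMEM with 10% heat-inactivated FBS, 37 °C, 5% CO2. Pretreated 1 h with compound (10 µM screen; 0.625–10 µM dose series), then LPS 0.5 µg/mL for 24 h. Supernatant mixed 1:1 with Griess reagent, 15 min at room temperature, absorbance read at […].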

RAW264.7 [3] = assay: Antiinflammatory activity in mouse RAW264.7 cells assessed as inhibition of LPS-induced nitric oxide production preincubated for 1 hr followed by LPS stimulation and measured after 24 hrs by Griess reagent-based assay; format: functional, cell-based
RAW264.7 [4] = assay: Cytotoxicity against mouse RAW264.7 cells assessed as reduction in cell viability incubated for 24 hrs in presence of LPS by MTT assay; format: cell-based; conditions: RAW264.7, 24 h
RAW264.7 [5] = assay: Cytotoxicity against mouse RAW264.7 cells assessed as reduction in cell viability incubated for 24 hrs in absence of LPS by MTT assay; format: cell-based; conditions: RAW264.7, 24 h
RAW264.7 [6] = assay: Anti-inflammatory activity in mouse RAW264.7 cells assessed as inhibition of LPS-induced COX-2 protein expression preincubated for 1 hr followed by LPS stimulation and measured after 24 hrs by Western blot analysis; format: functional, cell-based; conditions: dose 0.5-2 µM, time 25.0 hrs
Summary of the method: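 Cells pretreated 1 h with 0.5, 1, 2 µM, then LPS 0.5 µg/mL for 24 h. iNOS, COX-2 and β-actin detected by Western blot (RIPA lysis, PVDF, primary 16 h at 4 °C, HRP secondary, ECL). Blots representative of three separate experiments.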

RAW264.7 [7] = assay: Inhibition of LPS-induced ROS generation in mouse RAW264.7 cells at 0.5 to 2 uM preincubated for 1 hr followed by LPS stimulation and measured after 6 hrs by DCFH-DA staining based flow cytometry analysis; format: functional, cell-based; conditions: dose 0.5-2 µM, time 7.0 hrs
Summary of the method: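 RAW264.7 cells (1.5 × 10^6/well, grown 24 h) pretreated 1 h with 0.5, 1, 2 µM, then LPS 0.5 µg/mL for 6 h. Loaded with DCFH-DA 30 min at 37 °C, washed three times with cold serum-free medium or PBS. Intracellular ROS read by flow cytometry.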

RAW264.7 [8] = assay: Activation of Nrf2/HO-1 signalling pathway in mouse RAW264.7 cells assessed as increase in nuclear Nrf2 protein expression at 0.5 to 2 uM preincubated for 1 hr followed by LPS stimulation and measured after 24 hrs by Western blotting analysis; format: cell-based; conditions: filed as activator, dose 0.5-2 µM, time 25.0 hrs
Summary of the method: (§1)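 RAW264.7 cells (2 × 10^6/well, grown 24 h) pretreated 1 h with 0.5, 1, 2 µM, then LPS 0.5 µg/mL for 24 h. Lysed in RIPA with PMSF and phosphatase inhibitors, SDS-PAGE, PVDF transfer. Primary antibodies (anti-Nrf2 or anti-HO-1) 16 h at 4 °C, HRP secondary 1:5000 1 h at room temperature, ECL detection. β-actin used for normalization.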

RAW264.7 [9] = assay: Activation of Nrf2/HO-1 signalling pathway in mouse RAW264.7 cells assessed as increase in HO-1 protein expression at 0.5 to 2 uM preincubated for 1 hr followed by LPS stimulation and measured after 24 hrs by Western blotting analysis; format: cell-based; conditions: filed as activator, dose 0.5-2 µM, time 25.0 hrs; summary of the method: as §1
RAW264.7 [10] = assay: Activation of Nrf2/HO-1 signalling pathway in mouse RAW264.7 cells assessed as inhibition of LPS-induced NO production at 2 uM preincubated for 1 hr in presence of NAC followed by LPS stimulation and measured after 24 hrs by Griess reagent-based assay; format: cell-based; conditions: time 25.0 hrs
Summary of the method: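 Cells pretreated 1 h with or without NAC 5 mM alongside 2 µM compound, then LPS 0.5 µg/mL for 24 h. Medium NO measured by Griess reagent. Means ± SD of three independent experiments.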

RAW264.7 [11] = assay: Inhibition of NF-kappaB activation in mouse RAW264.7 cells assessed as reduction in LPS-induced IkappaB protein degradation at 0.5 to 2 uM preincubated for 1 hr followed by LPS stimulation and measured after 30 mins by Western blotting analysis; format: cell-based; conditions: dose 0.5-2 µM, time 90.0 min
Summary of the method: (§2)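 Pretreatment 1 h with 0.5–2 µM, then LPS 0.5 µg/mL for 30 min. p-IκB, IκB, p-p65, p65, ERK, JNK, p38 and their phosphorylated forms, plus β-actin, detected by Western blot (RIPA lysis, SDS-PAGE, PVDF, primary 16 h at 4 °C, HRP secondary 1:5000, ECL).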

RAW264.7 [12] = assay: Inhibition of NF-kappaB activation in mouse RAW264.7 cells assessed as reduction in LPS-induced p65 nuclear translocation at 0.5 to 2 uM preincubated for 1 hr followed by LPS stimulation and measured after 30 mins by Western blotting analysis; format: cell-based; conditions: dose 0.5-2 µM, time 90.0 min
RAW264.7 [13] = assay: Inhibition of MAPK signalling activation in mouse RAW264.7 cells assessed as reduction in LPS-induced JNK phosphorylation at 0.5 to 2 uM preincubated for 1 hr followed by LPS stimulation by Western blotting analysis; format: cell-based; conditions: dose 0.5-2 µM, TDE = time-dependent effect; summary of the method: as §2
RAW264.7 [14] = assay: Inhibition of MAPK signalling activation in mouse RAW264.7 cells assessed as reduction in LPS-induced p38 phosphorylation at 0.5 to 2 uM preincubated for 1 hr followed by LPS stimulation by Western blotting analysis; format: cell-based; conditions: dose 0.5-2 µM, TDE = time-dependent effect; summary of the method: as §2
Rattus norvegicus [15] = assay: Antiarthritic activity in Sprague-Dawley rat model of CFA-induced arthritis assessed as reduction in paw swelling at 20 to 40 mg/kg, […] and measured every 3 days; format: functional, organism-based; conditions: dose 20-40 mg/kg
Rattus norvegicus [16] = assay: Antiarthritic activity in Sprague-Dawley rat model of arthritis assessed as reduction in CFA-induced cartilage destruction at 20 mg/kg, […] and measured every 3 days by H and E staining based histopathological analysis; format: functional, organism-based
Rattus norvegicus [17] = assay: Antiarthritic activity in Sprague-Dawley rat model of arthritis assessed as reduction in CFA-induced cartilage destruction at 40 mg/kg, ig […] and measured every 3 days by H and E staining based histopathological analysis; format: functional, organism-based
Rattus norvegicus [18] = assay: Antiarthritic activity in Sprague-Dawley rat model of arthritis assessed as reduction in CFA-induced inflammatory cell infiltration at 40 mg/kg, ig administered daily for 28 days starting from 14 days post-immunization and measured every 3 days by H and E staining based histopathological analysis; format: functional, organism-based; conditions: time 28.0 day
Summary of the method: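 AA rats (male SD, CFA intradermal into right hind paw) dosed intragastrically once daily at 20 or 40 mg/kg from day 14 to day 28. Killed after 29 days. Ankle joints fixed in 4% neutral buffered paraformaldehyde, decalcified in 10% EDTA, sectioned and H&E stained. Scored for synovial hyperplasia, inflammatory cell infiltration and cartilage destruction.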

COc1cc(OC)c2c(c1)C(C(O)c1ccc(OCc3ccc(F)cc3)cc1)OC2=O (stereo not drawn)
Activity (RAW264.7 [1]): Non-Toxic | inhibition at 10 µM (RAW264.7 [2]): 95.2% | IC50 (RAW264.7 [3]): 0.76 µM | IC50 (RAW264.7 [4]): > 40 µM | IC50 (RAW264.7 [5]): > 40 µM | inhibition (RAW264.7 [6]): Dose-dependent effect | inhibition (RAW264.7 [7]): inactive | Activity (RAW264.7 [8]): Active | Activity (RAW264.7 [9]): Active | Activity (RAW264.7 [10]): inactive | inhibition (RAW264.7 [11]): Active | inhibition (RAW264.7 [12]): Active | inhibition (RAW264.7 [13]): Tde | inhibition (RAW264.7 [14]): Tde | Activity (Rattus norvegicus [15]): Active | Activity (Rattus norvegicus [16]): Active | Activity (Rattus norvegicus [17]): Active | Activity (Rattus norvegicus [18]): Active
